Activity calls are given as the source filed them. No cut-off for these calls is given here.
What was measured:
[1] = molecular target: T1, LC3/Nicotinamide phosphoribosyltransferase (Homo sapiens) (UniProt P43490+Q9BXW4+Q9GZQ8+Q9H492); assay: Autophagosome tethering activity at NAMPT overexpressing human A2780 cells assessed as lysosome-mediated degradation of NAMPT at 3 uM incubated for 48 hrs; format: cell-based
Procedure, shortened: (§1)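 A2780 cells were exposed to compound for 48 h. The medium was then removed and the cells washed three times with PBS and lysed on ice in RIPA buffer for 30 min. Lysates were centrifuged at 1.2 × 10^5 g, 4 °C, for 15 min. Protein was quantified by BCA and denatured at 100 °C. Blots were blocked in 5% BSA/TBST for 2 h, probed with primary antibody at 4 °C overnight and secondary for 1 h, and NAMPT was read on Odyssey.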

[2] = molecular target: T2, Nicotinamide phosphoribosyltransferase (Homo sapiens, UniProt P43490); assay: Inhibition of NAMPT (unknown origin) measured after 90 mins by measuring fluorescence intensity
Target sequence in this assay (P43490 whole entry): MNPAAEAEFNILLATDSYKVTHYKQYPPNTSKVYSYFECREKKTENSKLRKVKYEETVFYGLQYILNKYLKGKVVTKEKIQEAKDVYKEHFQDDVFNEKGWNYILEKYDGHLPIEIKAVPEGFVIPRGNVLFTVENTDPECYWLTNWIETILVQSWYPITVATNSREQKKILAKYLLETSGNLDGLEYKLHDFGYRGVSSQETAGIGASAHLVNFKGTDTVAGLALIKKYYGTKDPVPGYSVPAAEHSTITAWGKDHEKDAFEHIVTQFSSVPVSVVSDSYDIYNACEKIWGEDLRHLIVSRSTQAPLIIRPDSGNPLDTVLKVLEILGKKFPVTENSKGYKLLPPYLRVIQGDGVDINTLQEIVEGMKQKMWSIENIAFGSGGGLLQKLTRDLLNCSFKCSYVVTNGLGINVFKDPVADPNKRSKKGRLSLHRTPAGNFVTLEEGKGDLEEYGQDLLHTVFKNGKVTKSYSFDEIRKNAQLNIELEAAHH

[3] = molecular target: T1, LC3/Nicotinamide phosphoribosyltransferase (Homo sapiens); assay: Autophagosome tethering activity at NAMPT overexpressing human A2780 cells assessed as lysosome-mediated degradation of NAMPT at 0.1 uM incubated for 48 hrs; format: cell-based; procedure, shortened: as §1
A2780 [4] = assay: Antiproliferative activity against human A2780 cells overexpressing NAMPT assessed as cell growth inhibition incubated for 72 hrs; format: functional, cell-based; details: A2780, 72 h
A2780 [5] = assay: Binding affinity to KSP in human A2780 cell lysate incubated at 51 to 63 degree Celsius for 4 hrs by Western blotting based CETSA method; format: subcellular
Procedure, shortened: (§2)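 CETSA: A2780 cells were seeded at × 107/well and incubated overnight at 37 °C, 5% CO2. Compound was added at the indicated concentration for 4 h. Cells were collected and lysed by three 5-min liquid-nitrogen freeze cycles, then centrifuged at 1.2 × 10^5 g, 4 °C, for 15 min. Supernatants were denatured at 100 °C and protein level was detected by SDS-PAGE.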

HCT-116 = assay: Antiproliferative activity against human HCT-116 cells expressing NAMPT assessed as cell growth inhibition incubated for 72 hrs; format: functional, cell-based
[6] = Stability of compound in 1640 culture medium measured up to 72 hrs by HPLC analysis; format: physicochemical
MDA-MB-231 = assay: Antiproliferative activity against human MDA-MB-231 cells overexpressing NAMPT assessed as cell growth inhibition incubated for 72 hrs; format: functional, cell-based
[7] = molecular target: T2, Nicotinamide phosphoribosyltransferase; assay: Binding affinity to NAMPT in human A2780 cell lysate assessed as thermal stability incubated at 51 to 63 degree Celsius for 4 hrs by Western blotting based CETSA method; format: subcellular; procedure, shortened: as §2
Target sequence in this assay (P43490 whole entry, looked up): as the sequence (P43490 whole entry) above

[8] = molecular target: T3, Microtubule-associated protein 1 light chain 3 beta (Homo sapiens, UniProt Q9GZQ8); assay: Binding affinity to LC3B (unknown origin) assessed as dissociation constant by surface plasmon resonance analysis
[9] = Inhibition of kinesin spindle protein (unknown origin); design: species or system Homo sapiens
A2780 [10] = assay: Cytotoxicity against human A2780 cells; format: functional, cell-based
[11] = molecular target: T3, Microtubule-associated protein 1 light chain 3 beta; assay: Binding affinity to human recombinant LC3B assessed as dissociation constant by isothermal titration calorimetry
Procedure, shortened: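 Reverse titration of recombinant LC3B (1500 μM in syringe) into a cell holding 100 μM ligand, in 20 mM HEPES-HCl pH 7.3, 100 mM NaCl, 1% DMSO, at 25 °C. Injections were spaced 120 s apart so the signal returned to baseline. Thermodynamic parameters and KD came from the titration isotherm.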

[12] = molecular target: T3, Microtubule-associated protein 1 light chain 3 beta; assay: Binding affinity to human recombinant LC3B assessed as dissociation constant incubated for 30 mins by fluorescence anisotropy assay
Procedure, shortened: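 Fluorescence anisotropy used fluorescein-labeled ispinesib as the tracer, diluted to 50 nM in HEPES buffer, final 25 nM. A twofold serial dilution of LC3 protein in HEPES buffer was added. KD was derived from anisotropy. Measurements were done in triplicate and given as mean ± standard deviation.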

HeLa = assay: Drug localization in human HeLa cells by measuring colocalization with lysosome probe treated for 2 hrs by confocal microscopy; format: functional, cell-based
Procedure, shortened: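 HeLa cells were treated with the green fluorescent probe for 2 h, then stained with a red lysosome probe for another 1.5 h. Colocalization was imaged by confocal microscopy.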

Compound	Activity [1]	IC50 [2]	Activity [3]	other results
Cc1ccc(C(=O)N(CCCNC(=O)CCCCCCCCCN2CCN(S(=O)(=O)c3ccc(NC(=S)NCc4cccnc4)cc3)CC2)[C@@H](c2nc3cc(Cl)ccc3c(=O)n2Cc2ccccc2)C(C)C)cc1	92%	0.034 µM	85%	–
O=S(=O)(c1ccc(NC(=S)NCc2cccnc2)cc1)N1CCNCC1	–	–	–	IC50 (A2780 [4]): 0.49 µM
Cc1ccc(C(=O)N(CCCNC(=O)CCCCCCN2CCN(S(=O)(=O)c3ccc(NC(=S)NCc4cccnc4)cc3)CC2)[C@@H](c2nc3cc(Cl)ccc3c(=O)n2Cc2ccccc2)C(C)C)cc1	86%	0.015 µM	9%	–
Cc1ccc(C(=O)N(CCCNC(=O)CCCCCCCCN2CCN(S(=O)(=O)c3ccc(NC(=S)NCc4cccnc4)cc3)CC2)[C@@H](c2nc3cc(Cl)ccc3c(=O)n2Cc2ccccc2)C(C)C)cc1	91%	0.023 µM	90%	Activity (A2780 [5]): Active; Activity (HCT-116): Active; Stability [6]: Stable; IC50 (A2780 [4]): 0.046 µM; Activity (MDA-MB-231): Active; Activity [7]: Active; Kd [8]: 0.933 µM
Cc1ccc(C(=O)N(CCCN)[C@H](c2nc3cc(Cl)ccc3c(=O)n2Cc2ccccc2)C(C)C)cc1	–	–	–	IC50 [9]: 0.0005 µM; Activity (A2780 [10]): Active; Kd [11]: 11.8 µM
Cc1ccc(C(=O)N(CCCNC(=S)Nc2ccc3c(c2)C(=O)OC32c3ccc(O)cc3Oc3cc(O)ccc32)[C@@H](c2nc3cc(Cl)ccc3c(=O)n2Cc2ccccc2)C(C)C)cc1	–	–	–	Kd [12]: 0.175 µM; Activity (HeLa): Active
Cc1ccc(C(=O)N(CCCNC(=O)CCCCCCCCCCN2CCN(S(=O)(=O)c3ccc(NC(=S)NCc4cccnc4)cc3)CC2)[C@@H](c2nc3cc(Cl)ccc3c(=O)n2Cc2ccccc2)C(C)C)cc1	93%	0.013 µM	33%	–
Cc1ccc(C(=O)N(CCCNC(=O)CCCCCCCN2CCN(S(=O)(=O)c3ccc(NC(=S)NCc4cccnc4)cc3)CC2)[C@@H](c2nc3cc(Cl)ccc3c(=O)n2Cc2ccccc2)C(C)C)cc1	83%	0.019 µM	1%	–
Cc1ccc(C(=O)N(CCCNC(=O)CCOCCOCCOCCN2CCN(S(=O)(=O)c3ccc(NC(=S)NCc4cccnc4)cc3)CC2)[C@@H](c2nc3cc(Cl)ccc3c(=O)n2Cc2ccccc2)C(C)C)cc1	91%	0.01 µM	76%	–
Cc1ccc(C(=O)N(CCCNC(=O)CCOCCN2CCN(S(=O)(=O)c3ccc(NC(=S)NCc4cccnc4)cc3)CC2)[C@@H](c2nc3cc(Cl)ccc3c(=O)n2Cc2ccccc2)C(C)C)cc1	86%	0.01 µM	1%	–

— ChEMBL document CHEMBL5154920, “Ispinesib as an Effective Warhead for the Design of Autophagosome-Tethering Chimeras: Discovery of Potent Degraders of Nicotinamide Phosphoribosyltransferase (NAMPT)” (J Med Chem, 2022)
